# CCR6 antagonist – antagonists of human CCR6 receptor; P51684; CHO-K1 CCR6 PathHunter beta-arrestin, luminescence, CCL20-stimulated; inhibition, % at 20 µM; actives 0.49% (n = 340,000); AID 493098;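 active = compounds whose inhibition of the agonist-driven luminescence signal at 20 µM reaches about 50%, limit read from the data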;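 also: cells stimulated with CCL20 at 14 nM final; plate controls were DMSO with CCL20 for no effect and DMSO without agonist for full effect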
# APJ antag – antagonists of human APJ apelin receptor. P35414. CHO-K1 APJ beta-arrestin complementation, luminescence. inhibition, % at 20 µM. actives 0.32% (n = 330,000). AID 2521;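 active = inhibition above about 40% at 20 µM, limit read from the data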;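 also: cells challenged with 10 nM apelin-13 agonist together with compound; plate controls were apelin-13 plus DMSO wells for no effect and DMSO wells lacking apelin-13 for full effect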
# Target sequence (P35414 whole entry, looked up): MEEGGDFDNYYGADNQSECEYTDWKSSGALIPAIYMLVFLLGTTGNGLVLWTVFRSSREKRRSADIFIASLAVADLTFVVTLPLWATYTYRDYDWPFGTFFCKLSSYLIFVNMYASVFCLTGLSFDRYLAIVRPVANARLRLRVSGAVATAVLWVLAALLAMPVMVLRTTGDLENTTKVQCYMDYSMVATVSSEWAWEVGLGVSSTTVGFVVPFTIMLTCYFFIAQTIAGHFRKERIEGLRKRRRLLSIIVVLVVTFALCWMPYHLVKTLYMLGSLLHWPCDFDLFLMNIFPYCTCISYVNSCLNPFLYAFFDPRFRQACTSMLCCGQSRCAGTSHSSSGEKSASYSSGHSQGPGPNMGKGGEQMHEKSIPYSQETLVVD
# APJ ag – agonists of human APJ apelin receptor. P35414. AID 2520. CHO-K1 APJ PathHunter beta-arrestin, luminescence; 0% DMSO wells, 100% apelin. actives 0.11% (n = 330,000). activation, % at 20 µM;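 active = activation more than six SD over the plate average, tested at 20 µM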;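 also: 0% = DMSO alone and 100% = apelin-13 at 10 nM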
#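 Assay system: engineered CHO-K1 APJ arrestin reporter cells; Amount: 1000 CHO-K1 reporter cells seeded per well; Dosing: one dose, 20 µM compound, 1% DMSO; Times: compound stimulation 90 min at 25 °C, detection 60 min; Measured by: luminescent beta-gal fragment complementation, chemiluminescent substrate; Read-out: APJ–arrestin association signal; Controls: DMSO vs Apelin-13 10 nM.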
# EBI2 block – blocks human EBI2 receptor beta-arrestin signaling | P32249 | EBI2 beta-arrestin recruitment, luminescence, 7a,25-OHC stimulated | AID 651636 | inhibition, % at 5 µM | actives 0.81% (n = 360,000); in the data active = inhibition above about 38%;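 also: enzyme fragment complementation signal reports receptor beta-arrestin coupling in cells; 0% = agonist plus DMSO wells and 100% = wells without agonist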
# Target sequence (P32249 whole entry, looked up, the tested form may be a part): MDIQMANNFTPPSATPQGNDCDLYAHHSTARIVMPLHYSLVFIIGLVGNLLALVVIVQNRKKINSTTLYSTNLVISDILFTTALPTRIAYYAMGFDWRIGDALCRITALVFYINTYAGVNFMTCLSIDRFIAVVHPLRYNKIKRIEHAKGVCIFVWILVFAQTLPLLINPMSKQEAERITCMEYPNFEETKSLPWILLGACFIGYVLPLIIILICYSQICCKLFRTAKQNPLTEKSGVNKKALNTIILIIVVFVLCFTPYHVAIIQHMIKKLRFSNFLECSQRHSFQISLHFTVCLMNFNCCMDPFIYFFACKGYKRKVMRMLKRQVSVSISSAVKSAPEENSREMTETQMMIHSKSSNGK
# CXCR6 inh – inhibitors of human CXCR6 receptor; O00574; CHO-K1 PathHunter CXCR6 beta-arrestin, luminescence; inhibition, % at 20 µM; actives 0.36% (n = 360,000); AID 602244; in the data active = inhibition above about 34%, passing the limit was not always enough;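 also: antagonist mode with CXCL16 agonist at 10 nM final; 0% = 10 nM CXCL16 with DMSO and 100% = unstimulated wells without agonist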
# EBI2 antag conf – EBI2 (human) antagonism, single concentration confirmation; EBI2 beta-arrestin luminescence, 7a,25-OHC antagonism; shares compounds with EBI2 block; actives 29% (n = 2,400); inhibition, % at 5 µM;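 active = inhibition of at least 50%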
# EBI2 agonist – counter-screen for EBI2 antagonists: EBI2 agonist activity; shares compounds with EBI2 block; EBI2-expressing cells, agonist mode, luminescence, 60 min; 0% vehicle, 100% 7α,25-dihydroxycholesterol control; activation, % at 5 µM; 2,400 tested, under 10 active; AID 652000;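 active = activation of at least 50%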
# bGal counter – inhibits E. coli beta-galactosidase, counter-screen for EBI2 antagonists; shares compounds with EBI2 block; purified beta-galactosidase, luminescent Galacton Star, 15 min; inhibition, % at 5 µM; actives 1% (n = 2,400); AID 652176;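 active = replicate-average signal at least 3 plate SD below neutral wells, shown as high inhibition, flagging enzyme-inhibiting false positives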;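 also: 0% = DMSO wells with enzyme and 100% = wells lacking enzyme; higher means stronger loss of beta-gal luminescence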
# Starred values were filed as active, the others as inactive; . = no result given. A selection: hits, their analogues and other compounds. The true share with any hit is near 1.5%.
SMILES,CCR6 antagonist,APJ antag,APJ ag,EBI2 block,CXCR6 inh,EBI2 antag conf,EBI2 agonist,bGal counter
CCOc1ccc(NC(=O)c2ccc(OC)cc2)cc1,-2.8,9.3,-2.7,13.2,0.9,.,.,.
COc1ccc(/C=C/C(=O)N2CCN(S(=O)(=O)/C=C/c3ccccc3)CC2)cc1OC,2.5,-6.3,-1.7,88.6*,-13.7,73.2*,-0.2,-19.6
CC1CC(C)CN(c2ccc([N+](=O)[O-])cc2-c2nn[nH]n2)C1 (stereo unspecified),27.1,0.6,-2.0,73.8*,13.1,51.0*,0.1,15.4
CCOc1ncccc1C(=O)Nc1ccc(C(=O)Nc2ccc(OC)cc2)cc1,3.7,4.3,-7.4,57.1*,16.7,30.7,1.8,0.6
Cc1ccccc1CN(c1ccc(C(=O)Nc2ccccc2C(=O)NCc2ccco2)cc1)S(C)(=O)=O,6.9,-1.1,-0.9,57.9*,-1.3,13.4,-0.9,-16.1
COc1ccc(CN(C)C(=O)Cc2c[nH]c3ccccc23)cc1,11.2,1.8,-1.2,52.4*,-3.6,31.2,-0.3,-8.8
CC(=O)N1CCOc2ccc(S(=O)(=O)N3CCC(C(=O)NCc4ccccc4)CC3)cc21,-6.4,2.9,-2.2,64.6*,1.3,49.9,0.2,-14.0
CCCCCCCCN1C(=O)[C@H](CC(=O)N2CCCCC2)C[C@@]2(C(=O)OC)CC(C)(C)CC=C12,.,.,.,16.1,.,.,.,.
CCOC(=O)c1c(NC(=O)c2cccc(N3C(=O)CCC3=O)c2)sc(C)c1C,0.7,-9.6,0.8,-10.8,5.6,.,.,.
COc1ccc(NC2=CC(=O)CC(c3ccccc3)C2)cc1 (stereo unspecified),5.2,-17.4,-5.5,51.5*,12.3,31.3,1.5,12.8
CCOc1ccc(NC(=S)N(CCc2c(C)[nH]c3ccc(C)cc23)Cc2ccco2)cc1,7.2,8.4,-3.9,40.0*,6.8,29.5,0.0,3.0
CC1CCN(C(=O)c2cc3ccccc3c(=O)o2)CC1,6.9,9.7,0.3,-2.5,-1.8,.,.,.
N#CC(C(=S)Nc1ccccc1)c1nc2ccccc2[nH]1 (stereo unspecified),29.7,23.7,-3.2,2.4,-3.9,.,.,.
Cc1cc(N2CCN(c3nc(-c4ccccc4)cs3)CC2)c2ccccc2n1,6.7,4.8,-1.7,55.2*,7.8,33.3,0.6,4.7
CCOC(=O)C1=CCN(S(=O)(=O)c2ccccc2C)C1c1cccc(Cl)c1 (stereo unspecified),.,.,.,60.9*,.,43.6,-0.9,-12.0
O=C(Nc1ccc(-c2csc(Nc3cccc(C(F)(F)F)c3)n2)cc1)c1ccccc1,-7.8,-12.7,0.9,20.1,1.3,.,.,.
Cc1ccc(C2=CN(Cc3ccccc3)CCC2=O)cc1,16.3,-0.9,-2.2,44.1*,-4.0,25.0,1.8,3.6
O=C(Nc1cccc(-c2csc(Nc3cccc(C(F)(F)F)c3)n2)c1)c1ccccc1,-1.4,-0.6,-0.5,46.2*,-12.0,23.4,-1.0,-15.2
CCCCSc1nc(C)cc(SCC(=O)N/N=C/c2ccccc2)n1,-0.9,-2.6,-2.4,5.6,-9.0,.,.,.
O=C1CCN(Cc2ccccc2)C=C1c1ccc(Br)cc1,22.1,7.5,-0.3,84.5*,-8.2,66.7*,-0.5,-5.6
COc1ccc(C(CNC(=O)c2ccc(OCc3csc(C)n3)cc2)N2CCCC2)cc1 (stereo unspecified),.,.,.,-9.0,7.1,.,.,.
NC(=S)n1[nH]c(-c2ccc([N+](=O)[O-])cc2)c(N=Nc2ccc(Cl)cc2)c1=O,45.1,.,.,26.3,24.3,.,.,.
Cc1cccc2nc(CSc3nc4ccc([N+](=O)[O-])cc4[nH]3)c(Br)n12,51.5*,19.9,1.2,1.5,10.3,.,.,.
CCOc1ccc(N=Cc2ccc3ccccc3c2)cc1,-10.3,6.5,-0.1,-0.8,-6.1,.,.,.
FC(F)Oc1ccc(NC(=S)NCc2ccccc2)cc1,-6.4,-17.3,-0.4,-3.7,-0.1,.,.,.
SMILES,CCR6 antagonist,APJ antag,APJ ag,EBI2 block,CXCR6 inh,EBI2 antag conf,EBI2 agonist,bGal counter
O=C(N/N=C/c1ccccc1Cl)c1ccncc1,-4.8,-17.1,-3.5,-8.1,-0.5,.,.,.
Cc1ccc(-n2nnnc2-c2cnc3ccc(Cl)cc3c2-c2ccccc2)cc1,13.7,-3.5,-4.6,14.7,3.9,.,.,.
COc1ccc(CNC(=O)C23CN(Cc4ccccc4)CC2C(c2ccc([N+](=O)[O-])cc2)=NO3)cc1 (stereo unspecified),-6.8,3.8,7.5,-9.2,-0.3,.,.,.
c1ccc(OCCN2CCN(C(c3ccccc3)c3ccccc3)CC2)cc1,23.6,0.2,-3.7,45.0*,17.3,5.2,-0.2,-9.8
COc1cc(Br)cc(/C=C/c2ccc3cccc(O)c3n2)c1O,20.8,-6.3,-2.6,-11.5,10.9,.,.,.
OC1CCN(c2c3c(nc4cc(-c5ccc(Cl)cc5)nn24)CCC3)CC1,-3.1,-5.7,6.8,43.9*,9.5,40.2,0.7,1.2
O=C(Nc1ccc(S(=O)(=O)N2CCCCC2)cc1)C1CC(=O)N(c2ccc(Cl)cc2)C1 (stereo unspecified),-2.4,-7.3,-0.5,88.9*,-0.3,56.4*,3.1,0.9
CSc1ccc(CN(C)C(=O)c2cc3ccccc3o2)cc1,9.3,18.8,-3.4,50.0*,4.0,12.0,0.2,-11.3
COc1ccc(OC)c(C2=Nn3c(nnc3-c3cccc(OC(C)C)c3)SC2)c1,20.4,-8.1,-5.7,46.0*,17.7,35.0,0.8,-1.7
COc1ccc([C@H]2CC(=O)C=C(c3cc(C(F)(F)F)cc(C(F)(F)F)c3)C2)cc1,1.2,2.2,-2.6,34.9,1.5,.,.,.
CC1=C(C(=O)Nc2ccccn2)C(c2ccc(Cl)cc2)NC(=S)N1 (stereo unspecified),10.1,19.7,-2.8,4.7,6.3,.,.,.
Cc1ccc(C)c(Oc2cc(NC(=O)CCCn3nc(C)c([N+](=O)[O-])c3C)cc([N+](=O)[O-])c2)c1,21.8,-1.0,0.3,44.3*,-2.5,24.4,0.2,7.4
CCC1C(=O)Nc2nc(-c3ccccc3)c(-c3ccccc3)n2N=C1C (stereo unspecified),0.9,-17.6,1.3,2.1,-6.0,.,.,.
Cn1c(=O)c2c(ncn2CC(=O)N/N=C/C=C\c2ccccc2[N+](=O)[O-])n(C)c1=O,-4.3,-8.7,0.0,.,.,.,.,.
Cc1nn(Cc2ccc(F)cc2)c(C)c1NC(=O)c1cnn2c1NC(c1ccccc1)CC2C(F)(F)F (stereo unspecified),-9.1,-15.2,-1.1,0.2,-14.3,.,.,.
COc1cccc(NC(=O)CN(C)C(=O)c2ccc3c(c2)CC(c2ccccc2)OC3=O)c1 (stereo unspecified),25.9,6.2,-1.8,32.9,3.5,.,.,.
O=C(CN1C(=O)C2CC=CCC2C1=O)Nc1ccccc1N1CCCC1 (stereo unspecified),11.7,9.2,-5.0,5.3,4.2,.,.,.
